From ChEMBL document CHEMBL4308887, “Synthesis and biological evaluation of clovamide analogues with catechol functionality as potent Parkinson's disease agents in vitro and in vivo” (Bioorg Med Chem Lett, 2019)

Experiments:
SH-SY5Y [1] = assay: Neuroprotection against H2O2-induced cell death in human SH-SY5Y cells at 100 uM preincubated for 6 hrs followed by H2O2 addition and measured after 24 hrs by MTT assay relative to control; type: functional
Outline: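 Human SH-SY5Y neuroblastoma cells pretreated with compound at 100 μM for 6 h, then exposed to 600 μM H₂O₂ for 24 h; viability read by MTT and expressed as protection rate relative to untreated control. DMSO below 0.1% in all groups. Primary single-concentration screen; three independent experiments.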

SH-SY5Y [2] = assay: Neuroprotection against H2O2-induced cell death in human SH-SY5Y cells preincubated for 6 hrs followed by H2O2 addition and measured after 24 hrs by MTT assay; type: functional, cell-based
Outline: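 Primary screen at 100 μM, then dose-response. SH-SY5Y cells pretreated, then exposed to 600 μM H₂O₂ (the level chosen from a 100–1000 μM, 24 h viability titration). EC₅₀ is the concentration giving 50% of maximal effect. N-acetyl-L-cysteine served as positive control. DMSO below 0.1%. Mean ± S.E.M. of three experiments.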

## COC(=O)[C@H](Cc1ccccc1)NC(=O)/C=C/c1ccc(O)cc1
SH-SY5Y [1]
  Activity: <50%

## COC(=O)[C@H](Cc1ccc(O)cc1)NC(=O)/C=C/c1ccc(O)c(O)c1
SH-SY5Y [2]
  EC50: 11.3 µM
SH-SY5Y [1]
  Activity: >50%

## COC(=O)[C@H](Cc1ccc(O)cc1)NC(=O)/C=C/c1ccc(O)cc1
SH-SY5Y [1]
  Activity: <50%

## COC(=O)[C@H](Cc1ccccc1)NC(=O)/C=C/c1ccccc1
SH-SY5Y [1]
  Activity: <50%

## COC(=O)[C@H](Cc1ccc(O)cc1)NC(=O)/C=C/c1ccccc1
SH-SY5Y [1]
  Activity: <50%

## COC(=O)[C@H](Cc1ccc(O)c(O)c1)NC(=O)/C=C/c1ccc(O)cc1
SH-SY5Y [2]
  EC50: 19.1 µM
SH-SY5Y [1]
  Activity: >50%

## COC(=O)[C@H](Cc1ccc(O)c(O)c1)NC(=O)/C=C/c1ccc(O)c(OC)c1
SH-SY5Y [2]
  EC50: 23.8 µM
SH-SY5Y [1]
  Activity: >50%

## COC(=O)[C@H](Cc1ccccc1)NC(=O)/C=C/c1ccc(O)c(OC)c1
SH-SY5Y [1]
  Activity: <50%

## COC(=O)[C@H](Cc1ccc(O)cc1)NC(=O)/C=C/c1cccc(O)c1
SH-SY5Y [1]
  Activity: <50%

## COC(=O)[C@H](Cc1ccccc1)NC(=O)/C=C/c1cccc(O)c1
SH-SY5Y [1]
  Activity: <50%

## COC(=O)[C@H](Cc1ccc(O)cc1)NC(=O)/C=C/c1cccc(OC)c1
SH-SY5Y [1]
  Activity: <50%

## COC(=O)[C@H](Cc1ccc(O)c(O)c1)NC(=O)/C=C/c1cccc(O)c1
SH-SY5Y [2]
  EC50: 17.5 µM
SH-SY5Y [1]
  Activity: >50%

## CC(=O)N[C@@H](CS)C(=O)O [ACETYLCYSTEINE]
SH-SY5Y [2]
  EC50: 1680 µM

## O=C(O)/C=C/c1ccc(O)c(O)c1 [CAFFEIC ACID]
SH-SY5Y [2]
  EC50: 33.8 µM

## COC(=O)[C@H](Cc1ccc(O)c(O)c1)NC(=O)/C=C/c1ccc(O)c(O)c1 [N-CAFFEOYL-DOPA METHYL ESTER]
SH-SY5Y [2]
  EC50: 15.6 µM
SH-SY5Y [1]
  Activity: >50%

## COC(=O)[C@H](Cc1ccc(O)c(O)c1)NC(=O)/C=C/c1ccccc1 [N-CINNAMOYL-DOPA METHYL ESTER]
SH-SY5Y [2]
  EC50: 14.3 µM
SH-SY5Y [1]
  Activity: >50%
